# Where “and” joins values, the source holds several entries; their conditions need not be identical. Identical values can stand only once. Calls of active or inactive are those of the source. The calls are words filed in the database; no cut-off is given here.
# Experiments:
# Assay type in all cases: functional
# Enterovirus [1] = assay: In vitro anti-rhinovirus activity was measured as mean MIC for five serotypes, HRV-1A, -2, -22, -41, and -50
# Method in brief: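 Mean of plaque-reduction-assay MICs across five rhinovirus serotypes (HRV-1A, -2, -22, -41, -50), chosen to represent a range of sensitivity to this compound class.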
# Enterovirus [2] = assay: Minimum inhibitory concentration against rhinovirus serotype 41
# Method in brief: (§1)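 Rhinovirus minimum inhibitory concentration (MIC) determined in a plaque reduction assay in cell culture, testing each serotype separately.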
# Enterovirus [3] = assay: Minimum inhibitory concentration against rhinovirus serotype 1A; method in brief: as §1
# Enterovirus [4] = assay: Minimum inhibitory concentration against rhinovirus serotype 50; method in brief: as §1
# Enterovirus [5] = assay: Minimum inhibitory concentration against rhinovirus serotype 30; method in brief: as §1
# Enterovirus [6] = assay: Minimum inhibitory concentration against rhinovirus serotype 67; method in brief: as §1
# Enterovirus [7] = assay: Minimum inhibitory concentration against rhinovirus serotype 15; conditions: Enterovirus; read-out: MIC; method in brief: as §1
# Enterovirus [8] = assay: Minimum inhibitory concentration against rhinovirus serotype 6.; method in brief: as §1
# Enterovirus [9] = assay: Minimum inhibitory concentration against rhinovirus serotype 25; method in brief: as §1
# Enterovirus [10] = assay: Minimum inhibitory concentration against rhinovirus serotype 21.; method in brief: as §1
# Enterovirus [11] = assay: Concentration required to inhibit 80 percent rhinovirus cell culture
# Method in brief: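 MIC80 is the concentration that inhibits 80% of the rhinovirus serotypes tested. It is derived from per-serotype MICs measured by plaque reduction assay.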
# Enterovirus [12] = assay: (§2) In vitro anti-rhinovirus activity was measured as maximum testable levels - highest concentration of compound which causes no apparent effect on the cell monolayers
# Enterovirus [13] = assay: Minimum inhibitory concentration against rhinovirus serotype 89; method in brief: as §1
# Enterovirus [14] = assay: as §2; remark: listed apart in the source
# Enterovirus [15] = assay: Minimum inhibitory concentration against rhinovirus serotype 86; method in brief: as §1
# Enterovirus [16] = assay: Minimum inhibitory concentration against rhinovirus serotype 1B; method in brief: as §1
# Enterovirus [17] = assay: Minimum inhibitory concentration against rhinovirus serotype 1B.; method in brief: as §1
# Enterovirus [18] = assay: Minimum inhibitory concentration against rhinovirus serotype 14; method in brief: as §1
SMILES,MIC (Enterovirus [1]) [µM],MIC (Enterovirus [2]) [µM],MIC (Enterovirus [3]) [µM],MIC (Enterovirus [4]) [µM],"MIC (Enterovirus [6]; Enterovirus, read-out: MIC) [µM]",MIC (Enterovirus [7]) [µM],MIC (Enterovirus [8]) [µM],"MIC (Enterovirus [10]; Enterovirus, read-out: MIC) [µM]",MIC80 (Enterovirus [11]) [µM],MIC (Enterovirus [12]) [µM],MIC (Enterovirus [13]),"MIC (Enterovirus [5]; Enterovirus, read-out: MIC) [µM]","MIC (Enterovirus [8]; Enterovirus, read-out: MIC) [µM]",MIC (Enterovirus [10]),MIC (Enterovirus [15]) [µM],"MIC (Enterovirus [17]; Enterovirus, read-out: MIC) [µM]",also measured
Cc1cc(CCCCCOc2c(F)cc(C3=NCCO3)cc2F)on1,2.69,2.3,0.13,0.1,0.12,0.5,1.1,0.08,1.9,2.7,,,,,,,MIC (Enterovirus [5]): 0.5 µM and 0.2 µM; MIC (Enterovirus [6]): 0.1 µM; MIC (Enterovirus [9]): 6.6 µM
Cc1cc(CCCCCOc2c(Br)cc(C3=NCCO3)cc2[N+](=O)[O-])on1,1.16,1.6,0.1,0.2,,0.5,,0.5,0.7,1.2,0.03 µM,0.2,,0.6 µM,,0.3,MIC (Enterovirus [16]): 0.7 µM
Cc1cc(CCCCCOc2c(C)cc(C3=NCCO3)cc2Cl)on1,0.92,1.9,0.04,0.7,,0.6,,0.2,0.9,0.7,,,0.06,,,0.4,MIC (Enterovirus [18]): 0.6 µM; MIC (Enterovirus [17]): 0.6 µM
Cc1cc(CCCCCOc2c(Cl)cc(C3=NCCO3)cc2C(F)(F)F)on1,0.54,0.8,0.2,0.2,1,0.4,,,1.3,0.5,0.05 µM,0.2,,,1.3,,

# Continued by falling MIC (Enterovirus [1]), values first:
MIC (Enterovirus [1]) [µM],MIC (Enterovirus [2]) [µM],MIC (Enterovirus [3]) [µM],MIC (Enterovirus [4]) [µM],"MIC (Enterovirus [6]; Enterovirus, read-out: MIC) [µM]",MIC (Enterovirus [7]) [µM],MIC (Enterovirus [8]) [µM],"MIC (Enterovirus [10]; Enterovirus, read-out: MIC) [µM]",MIC80 (Enterovirus [11]) [µM],MIC (Enterovirus [12]) [µM],MIC (Enterovirus [13]),"MIC (Enterovirus [5]; Enterovirus, read-out: MIC) [µM]","MIC (Enterovirus [8]; Enterovirus, read-out: MIC) [µM]",MIC (Enterovirus [10]),MIC (Enterovirus [15]) [µM],"MIC (Enterovirus [17]; Enterovirus, read-out: MIC) [µM]",SMILES,also measured
5.16,15,1.1,,0.4,1.5,0.9,1.2,7,5.2,inactive,0.3,0.7,inactive,,,Cc1cc(CCCCCOc2ccc(C3=NCCO3)cc2)on1,"MIC (Enterovirus [14]): 7 µM; MIC (Enterovirus [14]; Enterovirus, read-out: MIC): 9.9 µM"
1.35,3,0.07,0.2,0.3,0.2,,,0.5,1.4,0.02 µM,0.05,,,0.4,,Cc1cc(CCCCCOc2c(Cl)cc(C3=NCCO3)cc2[N+](=O)[O-])on1,

# Source: ChEMBL document CHEMBL1124399, “Synthesis and structure-activity studies of some disubstituted phenylisoxazoles against human picornavirus” (J Med Chem, 1989)
